Measured values published in ChEMBL document CHEMBL4689842, “EUbOPEN Chemogenomics Library wave 1” (2021).
Several values for one entry are separate records, joined by “and”; a condition that tells them apart may be missing. Identical values can stand only once.

Key:
[1] = test system: HEK-293T; assay: Multiplex assay against HEK293T; format: toxicity, cell-based; conditions: human;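 as to Population Tubulin-Different-Phenotype (%): share of the cells with healthy nuclei that show this phenotype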
How it was run: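 Live cells were stained at seeding with Hoechst33342, BioTracker Green Microtubule Cytoskeleton Dye, MitoTracker Red and Annexin V Alexa Fluor 680, then imaged on a CQ1 microscope at 37°C and 5% CO2 after compound addition. CellPathfinder machine-learning gating split cells into Hoechst high-intensity objects or normal cells. Normal cells were split into healthy, pyknosed or fragmented nuclei, and pyknosed cells into mitotic or apoptotic. Tubulin, mitochondrial-mass and membrane-permeability phenotypes are per cents of healthy-nucleus cells.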

[2] = test system: Fibroblast; assay: Incucyte cell viability with human fibroblast; format: toxicity, cell-based; conditions: 10 µM, compound concentration 10 uM; also: filed as whole numbers so only -1 and 0 and 1 occur
[3] = 12 h, 1 µM, compound concentration 1 uM, replicate 1
[4] = 12 h, 1 µM, compound concentration 1 uM, replicate 2
[5] = 12 h, 10 µM, compound concentration 10 uM, replicate 1
[6] = 12 h, 10 µM, compound concentration 10 uM, replicate 2
[7] = 24 h, 1 µM, compound concentration 1 uM, replicate 1
[8] = 24 h, 1 µM, compound concentration 1 uM, replicate 2
[9] = 24 h, 10 µM, compound concentration 10 uM, replicate 1
[10] = 24 h, 10 µM, compound concentration 10 uM, replicate 2
[11] = 48 h, 1 µM, compound concentration 1 uM, replicate 1
[12] = 48 h, 1 µM, compound concentration 1 uM, replicate 2
[13] = 48 h, 10 µM, compound concentration 10 uM, replicate 1
[14] = 48 h, 10 µM, compound concentration 10 uM, replicate 2

CS(=O)(=O)N1CCCC(NC(=O)[C@H](CCC2CCCCC2)NC(=O)c2ccc(CNC(=O)c3cnc4ccccn34)cc2)C1 (some centres undefined) [SR-302]
Population Apoptotic (%) [1, 3]: 40% [middle of 4 runs]
Population Fragmented Nuclei (%) [1, 3]: 13% [middle of 4 runs]
Population Hoechst High Intensity Objects (%) [1, 3]: 14% [middle of 4 runs]
Population Membrane Permeable-Phenotype (%) [1, 3]: 3% and 2%
Population Mitotic Cells (%) [1, 3]: 65% [middle of 4 runs]
Population Normal (%) [1, 3]: 86% and 85% and 81%
Total Cell Count [1, 3]: 519 [middle of 4 runs]
Population Apoptotic (%) [1, 4]: 17% [middle of 4 runs]
Population Fragmented Nuclei (%) [1, 4]: 8% and 5%
Population Healthy Nuclei (%) [1, 4]: 48% [middle of 4 runs]
Population Hoechst High Intensity Objects (%) [1, 4]: 6% and 3% and 2%
Population Mitotic Cells (%) [1, 4]: 88% [middle of 4 runs]
Population Normal (%) [1, 4]: 93% and 96% and 97%
Population Apoptotic (%) [1, 5]: 65% [middle of 4 runs]
Population Fragmented Nuclei (%) [1, 5]: 13% and 12% and 16%
Population Hoechst High Intensity Objects (%) [1, 5]: 16% [middle of 4 runs]
Population Membrane Permeable-Phenotype (%) [1, 5]: 7% and 4% and 3%
Population Mitotic Cells (%) [1, 5]: 35% [middle of 4 runs]
Population Normal (%) [1, 5]: 85% and 83% and 77% and 86%
Total Cell Count [1, 5]: 331 [middle of 4 runs]
Population Healthy Nuclei (%) [1, 6]: 30% and 36% and 87%
Population Membrane Permeable-Phenotype (%) [1, 6]: 12% and 8%
Population Mitotic Cells (%) [1, 6]: 52% [middle of 4 runs]
Population Normal (%) [1, 6]: 95% and 90% and 94% and 97%
Population Tubulin-Different-Phenotype (%) [1, 6]: 93% [middle of 4 runs]
Population Apoptotic (%) [1, 7]: 52% [middle of 4 runs]
Population Fragmented Nuclei (%) [1, 7]: 13% [middle of 4 runs]
Population Hoechst High Intensity Objects (%) [1, 7]: 15% and 14% and 24%
Population Membrane Permeable-Phenotype (%) [1, 7]: 4% and 3% and 2%
Population Mitotic Cells (%) [1, 7]: 64% [middle of 4 runs]
Population Normal (%) [1, 7]: 84% and 85% and 75%
Population Healthy Nuclei (%) [1, 8]: 65% [middle of 4 runs]
Population Membrane Permeable-Phenotype (%) [1, 8]: 11% and 7% and 5%
Population Mitotic Cells (%) [1, 8]: 76% and 75% and 93%
Population Normal (%) [1, 8]: 95% and 97% and 96% and 98%
Population Apoptotic (%) [1, 9]: 63% and 66% and 26%
Population Fragmented Nuclei (%) [1, 9]: 18% [middle of 4 runs]
Population Hoechst High Intensity Objects (%) [1, 9]: 17% [middle of 4 runs]
Population Mitotic Cells (%) [1, 9]: 36% and 33% and 73%
Population Normal (%) [1, 9]: 82% and 84% and 81% and 89%
Total Cell Count [1, 9]: 335 [middle of 4 runs]
Population Fragmented Nuclei (%) [1, 10]: 3% and 6%
Population Healthy Nuclei (%) [1, 10]: 44% and 77% and 50%
Population Membrane Permeable-Phenotype (%) [1, 10]: 13% and 6% and 5%
Population Mitotic Cells (%) [1, 10]: 94% and 46% and 37%
Population Normal (%) [1, 10]: 98% and 97% and 91% and 95%
Population Tubulin-Different-Phenotype (%) [1, 10]: 56% and 88% and 94%
Population Apoptotic (%) [1, 11]: 46% and 31% and 58%
Population Fragmented Nuclei (%) [1, 11]: 25% and 16% and 23%
Population Healthy Nuclei (%) [1, 11]: 24% and 43% and 23%
Population Hoechst High Intensity Objects (%) [1, 11]: 11% and 24%
Population Membrane Permeable-Phenotype (%) [1, 11]: 1% and 0%
Population Mitochondria Different-Phenotype (%) [1, 11]: 42% and 44% and 58%
Population Mitotic Cells (%) [1, 11]: 53% and 68% and 41%
Population Normal (%) [1, 11]: 88% and 76%
Population Pyknosed Nuclei (%) [1, 11]: 49% and 40% and 53%
Population Tubulin-Different-Phenotype (%) [1, 11]: 18% and 29% and 41%
Total Cell Count [1, 11]: 293 and 638 and 325
Population Apoptotic (%) [1, 12]: 30% and 16% and 25%
Population Fragmented Nuclei (%) [1, 12]: 5% and 6% and 7%
Population Healthy Nuclei (%) [1, 12]: 81% and 84% and 82%
Population Hoechst High Intensity Objects (%) [1, 12]: 5% and 4%
Population Membrane Permeable-Phenotype (%) [1, 12]: 3%
Population Mitochondria Different-Phenotype (%) [1, 12]: 9% and 8% and 10%
Population Mitotic Cells (%) [1, 12]: 69% and 83% and 74%
Population Normal (%) [1, 12]: 94% and 95%
Population Pyknosed Nuclei (%) [1, 12]: 12% and 9% and 10%
Population Tubulin-Different-Phenotype (%) [1, 12]: 16% and 27%
Total Cell Count [1, 12]: 344 and 689 and 583
Population Apoptotic (%) [1, 13]: 64% and 65% and 62%
Population Fragmented Nuclei (%) [1, 13]: 23% and 21% and 33%
Population Healthy Nuclei (%) [1, 13]: 18% and 20% and 19%
Population Hoechst High Intensity Objects (%) [1, 13]: 22% and 18%
Population Membrane Permeable-Phenotype (%) [1, 13]: 3% and 0%
Population Mitochondria Different-Phenotype (%) [1, 13]: 90% and 100% and 97%
Population Mitotic Cells (%) [1, 13]: 35% and 34% and 37%
Population Normal (%) [1, 13]: 77% and 81%
Population Pyknosed Nuclei (%) [1, 13]: 58% and 57% and 47%
Population Tubulin-Different-Phenotype (%) [1, 13]: 96% and 95%
Total Cell Count [1, 13]: 360 and 347 and 256
Population Apoptotic (%) [1, 14]: 61% and 73% and 52%
Population Fragmented Nuclei (%) [1, 14]: 4% and 5% and 8%
Population Healthy Nuclei (%) [1, 14]: 69% and 75% and 71%
Population Membrane Permeable-Phenotype (%) [1, 14]: 1%
Population Mitochondria Different-Phenotype (%) [1, 14]: 89% and 83%
Population Mitotic Cells (%) [1, 14]: 38% and 26% and 47%
Population Normal (%) [1, 14]: 97% and 95% and 92%
Population Pyknosed Nuclei (%) [1, 14]: 26% and 19%
Total Cell Count [1, 14]: 310 and 372 and 210
Growth Rate ([2]; 0 h, replicate number 1, timepoint 0 hours): 0
Growth Rate ([2]; 6 h, replicate number 1, timepoint 6 hours): 1
Growth Rate ([2]; 12 h, replicate number 1, timepoint 12 hours): 0
Growth Rate ([2]; 18 h, replicate number 1, timepoint 18 hours): 0
Growth Rate ([2]; 24 h, replicate number 1, timepoint 24 hours): 0
